The results in this text go back to publication PMC2855844 (Cancer immunology, immunotherapy : CII, 2009).

“Also recorded” adds a separate entry of the source. Where only a bound is given, the exact number is not on record here.

The subject of one experiment is Meth A-specific CTL. It is filed as cell-based, mouse. Particulars: E/T ratio 6:1, 4 h ^51Cr-release. Put shortly: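 Targets were T2-Kd cells pulsed with peptide, labeled with Na51CrO4, and plated at 1 × 10^3 per well. Meth A-specific CTL (cloned CD3+CD4−CD8+NK-1.1− line from Meth A-immune BALB/c mice) were added at E:T 6:1. Release was measured over 4 h and expressed as % specific lysis.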

In the next experiment the target is H2-K^d (Mus musculus, UniProt P01902). The experiment in a line: MHC stabilization assay. It is filed as binding. The following applies: T2-K^d cells, 37°C, MFI with anti-H2-K^d mAb and FITC-conjugated anti-mouse IgG. The gist of the method: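 Peptide-pulsed T2-Kd cells were kept at 37°C, then stained with anti-H2-Kd mAb (HB159) and FITC-conjugated anti-mouse IgG. Surface Kd was read as mean fluorescence intensity. Reference samples were unpulsed cells and peptide-pulsed cells held at 4°C.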

The test system of the next experiment is human CD8^+ T cells. Nature of the experiment: in vitro stimulation of human CD8^+ T cells. The format is cell-based. Particulars: preliminary findings; listed as Hsd17b12^114T peptide.
Where [1] appears, read: T2-K^d cells pulsed with peptide.

Chain of H2-K^d (P01902 whole entry, looked up): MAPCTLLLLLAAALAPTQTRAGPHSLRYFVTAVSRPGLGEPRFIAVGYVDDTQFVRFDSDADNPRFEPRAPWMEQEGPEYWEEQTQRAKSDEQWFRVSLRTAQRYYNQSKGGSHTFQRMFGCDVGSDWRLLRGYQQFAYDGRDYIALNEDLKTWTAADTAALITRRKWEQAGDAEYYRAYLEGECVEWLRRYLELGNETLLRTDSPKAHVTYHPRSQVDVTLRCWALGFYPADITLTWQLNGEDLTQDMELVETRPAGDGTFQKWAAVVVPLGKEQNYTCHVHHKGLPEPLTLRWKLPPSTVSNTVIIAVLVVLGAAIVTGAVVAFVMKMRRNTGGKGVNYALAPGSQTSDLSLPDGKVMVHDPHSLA

As for IYDKIKTGL, in the experiment on Meth A-specific CTL (setting [1]), the “affinity of Meth A CTL for peptide” value was less than 1e-08 M. For the same sequence, the “affinity for H2-K^d molecules” value on H2-K^d is reported as ~ 1 × 10^−8 M.
For the sequence TYDKIKTGL, the “immunogenicity, stimulation of human CD8^+ T cells in vitro” value in the experiment on human CD8^+ T cells was “immunogenic; also recorded: can induce effectors cross-reactive against the HSD17B12_114–122 peptide, naturally presented by human tumor cell lines”. Besides, in the experiment on Meth A-specific CTL (setting [1]), the “affinity of Meth A CTL for peptide” value is given as ~ 1 × 10^−10 M and the “recognition by Meth A-specific CTL (in words)” value is given as “recognized by the Meth A-specific CTL”. Also, the “fold higher affinity of Meth A CTL (TYDKIKTGL vs IYDKIKTGL)” value in the experiment on Meth A-specific CTL (TYDKIKTGL over IYDKIKTGL, T2-K^d cells) came to 100 ×. Further, the “affinity for H2-K^d molecules” value on H2-K^d was ~ 1 × 10^−8 M.
